Measured values from ChEMBL document CHEMBL1649269, “In vitro activities of three new dihydrofolate reductase inhibitors against clinical isolates of gram-positive bacteria” (2009).
≈ marks a conversion by molar mass, not a printed value.

Key:
Corynebacterium sp. = experiment: Antimicrobial activity against Corynebacterium spp. by agar dilution method; assay type: functional
Staphylococcus [1] = experiment: Antimicrobial activity against Coagulase-negative Staphylococcus by agar dilution method; assay type: functional
Method in brief: (§1)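 CLSI agar dilution MIC testing of clinical isolates of staphylococci and Listeria. S. aureus ATCC 29213 and S. pneumoniae ATCC 49619 served as control strains. The percentage of susceptible isolates was calculated from CLSI breakpoints.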

Streptococcus pneumoniae [2] = experiment: Antimicrobial activity against Streptococcus pneumoniae assessed as susceptible isolates by agar dilution method; assay type: functional
Method in brief: (§2)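 Clinical isolates of beta-hemolytic streptococci, S. mitis and S. pneumoniae were tested by CLSI methodology, with Mueller-Hinton medium supplemented with 5% lysed horse blood. S. aureus ATCC 29213 and S. pneumoniae ATCC 49619 served as control strains. The percentage of susceptible isolates was derived from CLSI breakpoints.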

Streptococcus pneumoniae [3] = experiment: Antimicrobial activity against Streptococcus pneumoniae by agar dilution method; assay type: functional; method in brief: as §2
Staphylococcus aureus [4] = experiment: Antimicrobial activity against methicillin-resistant Staphylococcus aureus by agar dilution method; assay type: functional
Method in brief: (§3)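 MICs against clinical MRSA or MSSA isolates by CLSI agar dilution, with S. aureus ATCC 29213 as control strain. Percentage of susceptible isolates was calculated from the MICs using CLSI breakpoints.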

[5] = Antimicrobial activity against Group G Streptococcus assessed as susceptible isolates by agar dilution method; assay type: functional, Streptococcus sp. 'group G'; method in brief: as §2
Staphylococcus aureus [6] = experiment: Antimicrobial activity against methicillin-sensitive Staphylococcus aureus by agar dilution method; assay type: functional; method in brief: as §3
[7] = system: Streptococcus sp. 'group B'; experiment: Antimicrobial activity against Group B Streptococcus by agar dilution method; assay type: functional; method in brief: as §2
[8] = system: Streptococcus sp. 'group A'; experiment: Antimicrobial activity against Group A Streptococcus assessed as susceptible isolates by agar dilution method; assay type: functional; method in brief: as §2
[9] = Antimicrobial activity against Group C Streptococcus assessed as susceptible isolates by agar dilution method; assay type: functional, Streptococcus sp. 'group C'; method in brief: as §2
Listeria monocytogenes = experiment: Antimicrobial activity against Listeria monocytogenes by agar dilution method; assay type: functional; method in brief: as §1
Streptococcus mitis = experiment: Antimicrobial activity against Streptococcus mitis by broth dilution method
[10] = system: Streptococcus sp. 'group B'; experiment: Antimicrobial activity against Group B Streptococcus assessed as susceptible isolates by agar dilution method; assay type: functional; method in brief: as §2
[11] = Antimicrobial activity against Group G Streptococcus by agar dilution method; assay type: functional; conditions: Streptococcus sp. 'group G'; method in brief: as §2
Staphylococcus aureus [12] = experiment: Antimicrobial activity against vancomycin-resistant Staphylococcus aureus by agar dilution method; assay type: functional
Method in brief: (§4)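 Clinical S. aureus isolates classed as hVISA or VISA by population analysis profiling. MICs by CLSI agar dilution, with S. aureus ATCC 29213 as control strain.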

Staphylococcus aureus [13] = experiment: Antimicrobial activity against methicillin-sensitive Staphylococcus aureus assessed as susceptible isolates by agar dilution method; assay type: functional; method in brief: as §3
Staphylococcus [14] = experiment: Antimicrobial activity against Coagulase-negative Staphylococcus assessed as susceptible isolates by agar dilution method; assay type: functional; method in brief: as §1
[15] = system: Streptococcus sp. 'group A'; experiment: Antimicrobial activity against Group A Streptococcus by agar dilution method; assay type: functional; method in brief: as §2
Staphylococcus aureus [16] = experiment: Antimicrobial activity against Heterovancomycin-resistant Staphylococcus aureus assessed as susceptible isolates by agar dilution method; assay type: functional
[17] = Antimicrobial activity against Group C Streptococcus by agar dilution method; assay type: functional; conditions: Streptococcus sp. 'group C'; method in brief: as §2
Staphylococcus aureus [18] = experiment: Antimicrobial activity against vancomycin-resistant Staphylococcus aureus assessed as susceptible isolates by agar dilution method; assay type: functional
Staphylococcus aureus [19] = experiment: Antimicrobial activity against Heterovancomycin-resistant Staphylococcus aureus by agar dilution method; assay type: functional; method in brief: as §4
Staphylococcus aureus [20] = experiment: Antimicrobial activity against methicillin-resistant Staphylococcus aureus assessed as susceptible isolates by agar dilution method; assay type: functional; method in brief: as §3

Structure (SMILES)	MIC50 (Corynebacterium sp.)	MIC90 (Corynebacterium sp.)	MIC50 (Staphylococcus [1])	MIC90 (Staphylococcus [1])	MIC50 (Streptococcus pneumoniae [3])	MIC90 (Streptococcus pneumoniae [3])	MIC50 (Staphylococcus aureus [4])	MIC90 (Staphylococcus aureus [4])	MIC50 (Staphylococcus aureus [6])	MIC90 (Staphylococcus aureus [6])	MIC50 [7]	MIC90 [7]	MIC50 (Listeria monocytogenes)	MIC90 (Listeria monocytogenes)	MIC50 (Streptococcus mitis)	MIC50 [11]	MIC90 [11]	MIC50 (Staphylococcus aureus [12])	MIC90 (Staphylococcus aureus [12])	Activity (Staphylococcus aureus [13])	further results
CN(C)c1ccc(O)c2c1C[C@H]1C[C@H]3[C@H](N(C)C)C(O)=C(C(N)=O)C(=O)[C@@]3(O)C(O)=C1C2=O [MINOCYCLINE]	2 µg/mL (≈ 4.37 µM)	16 µg/mL (≈ 35 µM)	0.5 µg/mL (≈ 1.09 µM)	2 µg/mL (≈ 4.37 µM)	0.25 µg/mL (≈ 0.546 µM)	0.25 µg/mL (≈ 0.546 µM)	0.25 µg/mL (≈ 0.546 µM)	0.25 µg/mL (≈ 0.546 µM)	0.25 µg/mL (≈ 0.546 µM)	0.25 µg/mL (≈ 0.546 µM)	16 µg/mL (≈ 35 µM)	32 µg/mL (≈ 69.9 µM)	0.25 µg/mL (≈ 0.546 µM)	16 µg/mL (≈ 35 µM)	0.25 µg/mL (≈ 0.546 µM)	0.25 µg/mL (≈ 0.546 µM)	16 µg/mL (≈ 35 µM)	1 µg/mL (≈ 2.19 µM)	4 µg/mL (≈ 8.74 µM)	100%	Activity (Streptococcus pneumoniae [2]): 93%; MIC (Staphylococcus aureus [4]): 0.25 µg/mL (≈ 0.546 µM); Activity [5]: 75%; MIC (Staphylococcus aureus [6]): 0.25 µg/mL (≈ 0.546 µM); Activity [8]: 100%; Activity [9]: 84%; MIC (Listeria monocytogenes): 0.25 µg/mL (≈ 0.546 µM); MIC (Streptococcus mitis): 250 ng/mL (≈ 0.546 µM); Activity [10]: 29%; Activity (Staphylococcus [14]): 96%; MIC [15]: 0.12 µg/mL (≈ 0.262 µM); MIC50 [15]: 0.12 µg/mL (≈ 0.262 µM); MIC90 [15]: 0.25 µg/mL (≈ 0.546 µM); Activity (Staphylococcus aureus [16]): 92%; MIC50 [17]: 0.25 µg/mL (≈ 0.546 µM); MIC90 [17]: 4 µg/mL (≈ 8.74 µM); Activity (Staphylococcus aureus [18]): 96%; MIC50 (Staphylococcus aureus [19]): 0.25 µg/mL (≈ 0.546 µM); MIC90 (Staphylococcus aureus [19]): 0.5 µg/mL (≈ 1.09 µM)
COc1cc(Cc2cnc(N)nc2N)cc(OC)c1OC [TRIMETHOPRIM]	16 µg/mL (≈ 55.1 µM)	16 µg/mL (≈ 55.1 µM)	16 µg/mL (≈ 55.1 µM)	32 µg/mL (≈ 110 µM)	1 µg/mL (≈ 3.44 µM)	4 µg/mL (≈ 13.8 µM)	0.25 µg/mL (≈ 0.861 µM)	32 µg/mL (≈ 110 µM)	1 µg/mL (≈ 3.44 µM)	2 µg/mL (≈ 6.89 µM)	1 µg/mL (≈ 3.44 µM)	1 µg/mL (≈ 3.44 µM)	0.06 µg/mL (≈ 0.207 µM)	0.06 µg/mL (≈ 0.207 µM)	4 µg/mL (≈ 13.8 µM)	1 µg/mL (≈ 3.44 µM)	1 µg/mL (≈ 3.44 µM)	1 µg/mL (≈ 3.44 µM)	32 µg/mL (≈ 110 µM)	92%	Activity (Staphylococcus aureus [20]): 80%; MIC (Streptococcus mitis): < 8 ng/mL; Activity (Staphylococcus [14]): 48%; MIC50 [15]: 0.5 µg/mL (≈ 1.72 µM); MIC90 [15]: 1 µg/mL (≈ 3.44 µM); Activity (Staphylococcus aureus [16]): 80%; MIC50 [17]: 0.5 µg/mL (≈ 1.72 µM); MIC90 [17]: 1 µg/mL (≈ 3.44 µM); Activity (Staphylococcus aureus [18]): 71%; MIC50 (Staphylococcus aureus [19]): 1 µg/mL (≈ 3.44 µM); MIC90 (Staphylococcus aureus [19]): 16 µg/mL (≈ 55.1 µM)
CC(=O)NC[C@H]1CN(c2ccc(N3CCOCC3)c(F)c2)C(=O)O1 [LINEZOLID]	0.06 µg/mL (≈ 0.178 µM)	0.12 µg/mL (≈ 0.356 µM)	1 µg/mL (≈ 2.96 µM)	2 µg/mL (≈ 5.93 µM)	1 µg/mL (≈ 2.96 µM)	2 µg/mL (≈ 5.93 µM)	2 µg/mL (≈ 5.93 µM)	2 µg/mL (≈ 5.93 µM)	2 µg/mL (≈ 5.93 µM)	2 µg/mL (≈ 5.93 µM)	1 µg/mL (≈ 2.96 µM)	2 µg/mL (≈ 5.93 µM)	2 µg/mL (≈ 5.93 µM)	2 µg/mL (≈ 5.93 µM)	1 µg/mL (≈ 2.96 µM)	2 µg/mL (≈ 5.93 µM)	2 µg/mL (≈ 5.93 µM)	1 µg/mL (≈ 2.96 µM)	2 µg/mL (≈ 5.93 µM)	100%	Activity (Streptococcus pneumoniae [2]): 100%; Activity [5]: 100%; MIC [7]: 1 µg/mL (≈ 2.96 µM); Activity [8]: 100%; Activity [9]: 100%; MIC (Listeria monocytogenes): 2 µg/mL (≈ 5.93 µM); Activity [10]: 100%; Activity (Staphylococcus [14]): 100%; MIC50 [15]: 1 µg/mL (≈ 2.96 µM); MIC90 [15]: 1 µg/mL (≈ 2.96 µM); MIC [17]: 1 µg/mL (≈ 2.96 µM); MIC50 [17]: 1 µg/mL (≈ 2.96 µM); MIC90 [17]: 2 µg/mL (≈ 5.93 µM); MIC (Staphylococcus aureus [19]): 1 µg/mL (≈ 2.96 µM); MIC50 (Staphylococcus aureus [19]): 1 µg/mL (≈ 2.96 µM); MIC90 (Staphylococcus aureus [19]): 2 µg/mL (≈ 5.93 µM)
CCCCCCCCCC(=O)N[C@@H](Cc1c[nH]c2ccccc12)C(=O)N[C@H](CC(N)=O)C(=O)N[C@@H](CC(=O)O)C(=O)N[C@@H]1C(=O)NCC(=O)N[C@@H](CCCN)C(=O)N[C@@H](CC(=O)O)C(=O)N[C@H](C)C(=O)N[C@@H](CC(=O)O)C(=O)NCC(=O)N[C@H](CO)C(=O)N[C@@H]([C@H](C)CC(=O)O)C(=O)N[C@@H](CC(=O)c2ccccc2N)C(=O)O[C@@H]1C	0.06 µg/mL (≈ 0.037 µM)	0.12 µg/mL (≈ 0.074 µM)	0.25 µg/mL (≈ 0.154 µM)	0.5 µg/mL (≈ 0.309 µM)	0.06 µg/mL (≈ 0.037 µM)	0.12 µg/mL (≈ 0.074 µM)	0.12 µg/mL (≈ 0.074 µM)	0.25 µg/mL (≈ 0.154 µM)	0.25 µg/mL (≈ 0.154 µM)	0.25 µg/mL (≈ 0.154 µM)	0.015 µg/mL (≈ 0.00926 µM)	0.06 µg/mL (≈ 0.037 µM)	1 µg/mL (≈ 0.617 µM)	2 µg/mL (≈ 1.23 µM)	0.25 µg/mL (≈ 0.154 µM)	0.015 µg/mL (≈ 0.00926 µM)	0.03 µg/mL (≈ 0.0185 µM)	1 µg/mL (≈ 0.617 µM)	2 µg/mL (≈ 1.23 µM)	100%	MIC (Staphylococcus aureus [4]): 0.12 µg/mL (≈ 0.074 µM); Activity [5]: 100%; MIC [7]: 0.015 µg/mL (≈ 0.00926 µM); Activity [8]: 100%; Activity [9]: 100%; MIC (Streptococcus mitis): 6 ng/mL (≈ 0.0037 µM); Activity [10]: 100%; MIC [11]: 0.015 µg/mL (≈ 0.00926 µM); Activity (Staphylococcus [14]): 100%; MIC [15]: 0.015 µg/mL (≈ 0.00926 µM); MIC50 [15]: 0.015 µg/mL (≈ 0.00926 µM); MIC90 [15]: 0.03 µg/mL (≈ 0.0185 µM); Activity (Staphylococcus aureus [16]): 96%; MIC50 [17]: 0.03 µg/mL (≈ 0.0185 µM); MIC90 [17]: 0.12 µg/mL (≈ 0.074 µM); Activity (Staphylococcus aureus [18]): 71%; MIC50 (Staphylococcus aureus [19]): 0.5 µg/mL (≈ 0.309 µM); MIC90 (Staphylococcus aureus [19]): 0.5 µg/mL (≈ 0.309 µM)
